Sampled rows, rich in hits. Any-hit rate of the full collection: about 3.8%.
KCNQ1 pot: human KCNQ1 channel potentiation or activation. P51787. CHO-K1 KCNQ1, thallium flux FluxOR fluorescence; active compounds read high. B-score at 10 µM. 0.35% of 310,000 active. AID 2648;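 active = fluorescence ratio B-score, a plate-corrected score, at least three library SD, with initial intensity B-score within 5 SD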
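Assay system: CHO-K1 cells stably expressing KCNQ1; Medium: assay buffer with matched DMSO; Also added: K+/Tl+ depolarizing stimulus; Dosing: single dose; Timing: dye 90 min, compound 20 min, room temperature; Measured by: kinetic FluxOR thallium fluorescence, 10-s 1-Hz baseline, 110-s post-stimulus read; Read-out: peak-minus-minimum fluorescence over initial fluorescence, negative-control normalized, B-scored.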
KCNK9 inh: inhibitors of human KCNK9 two-pore domain potassium channel. Q9NPC2. HEK293 KCNK9, FluxOR thallium flux fluorescence; active compounds read low. B-score at 10 µM. 1.2% of 310,000 active;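 active = ratio B-score over 3 SD below the library mean, with starting fluorescence within 5 SD of its mean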;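 note: negative B-score means less thallium flux so channel inhibition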
KCNQ1 block: blocks the human KCNQ1 potassium channel | P51787 | CHO-K1 KCNQ1, FluxOR thallium flux fluorescence; active compounds read high | B-score at 10 µM | 1.3% of 310,000 active;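 active = compounds whose thallium flux B-score, printed positive for inhibition, exceeds three library SD while starting fluorescence stays within three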;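 note: channel opened by potassium depolarization with thallium stimulus after 20 min compound exposure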
KCNK3 block: human KCNK3 channel inhibition, primary screen; O14649; CHO-KCNK3 thallium flux, FluxOR fluorescence; active compounds read low; B-score at 10 µM; 0.84% of 340,000 active; AID 602410;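 active = B-score under library mean minus 4 SD, starting fluorescence ratio at most library mean plus 5 SD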;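 note: more negative B-score means stronger inhibition of thallium flux through KCNK3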
hERG rescue: shields human hERG channel from block by proarrhythmic agents; CHO-hERG, FluxOR thallium flux, dofetilide IC70 present; activation (rescue from dofetilide block), less the hit threshold, % at 10 µM; 0.51% of 310,000 active;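 active = activation above the mean of controls blocked by dofetilide plus 5 SD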;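 note: thallium influx through hERG after potassium depolarization seen as dye fluorescence rise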
Target sequence (Q12809 whole entry, looked up): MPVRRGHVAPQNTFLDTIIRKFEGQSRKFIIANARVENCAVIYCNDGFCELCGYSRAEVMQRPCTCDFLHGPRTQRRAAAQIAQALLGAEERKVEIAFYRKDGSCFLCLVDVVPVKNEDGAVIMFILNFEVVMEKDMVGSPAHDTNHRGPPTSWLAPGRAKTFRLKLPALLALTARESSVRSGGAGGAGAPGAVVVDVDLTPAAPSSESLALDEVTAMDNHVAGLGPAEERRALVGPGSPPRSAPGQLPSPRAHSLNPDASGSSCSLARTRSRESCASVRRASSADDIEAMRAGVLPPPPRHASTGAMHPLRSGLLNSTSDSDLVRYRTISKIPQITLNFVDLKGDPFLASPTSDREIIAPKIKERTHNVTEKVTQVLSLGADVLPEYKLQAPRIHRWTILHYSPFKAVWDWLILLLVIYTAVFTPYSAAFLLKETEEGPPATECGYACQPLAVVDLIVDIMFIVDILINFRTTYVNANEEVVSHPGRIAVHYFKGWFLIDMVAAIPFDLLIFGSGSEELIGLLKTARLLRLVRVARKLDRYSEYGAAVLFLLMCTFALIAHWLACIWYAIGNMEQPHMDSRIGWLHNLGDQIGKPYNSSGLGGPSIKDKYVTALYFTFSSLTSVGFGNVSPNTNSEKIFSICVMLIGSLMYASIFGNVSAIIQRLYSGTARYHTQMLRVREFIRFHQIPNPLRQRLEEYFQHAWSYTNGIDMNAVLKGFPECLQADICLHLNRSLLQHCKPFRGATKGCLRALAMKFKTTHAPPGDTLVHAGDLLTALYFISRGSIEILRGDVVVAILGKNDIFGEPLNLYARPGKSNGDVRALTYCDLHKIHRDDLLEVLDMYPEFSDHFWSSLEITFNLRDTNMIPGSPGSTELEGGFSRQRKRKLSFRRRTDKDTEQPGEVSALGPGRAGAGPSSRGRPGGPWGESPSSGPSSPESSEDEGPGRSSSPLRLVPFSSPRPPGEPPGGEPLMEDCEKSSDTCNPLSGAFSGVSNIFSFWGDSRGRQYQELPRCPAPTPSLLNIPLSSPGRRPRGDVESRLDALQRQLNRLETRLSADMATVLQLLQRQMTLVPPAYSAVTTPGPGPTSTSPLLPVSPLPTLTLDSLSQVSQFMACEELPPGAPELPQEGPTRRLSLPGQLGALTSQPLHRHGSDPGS
Kir21 inh: inhibitors of mouse Kir2.1 inward-rectifier potassium channel; P35561; HEK293-Kir2.1, FluxOR thallium flux fluorescence; active compounds read low; B-score at 10 µM; 0.85% of 310,000 active;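 active = fluorescence ratio B-score at or below minus 3 SD of library scores, with starting-brightness B-score within 2 SD, cut at about -4.2 in these data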;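 note: channel flux triggered by added potassium and thallium sulfate stimulus; B-score of peak minus minimum fluorescence over baseline after thallium stimulus; more negative B-score means stronger Kir2.1 block with less thallium influx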
Numbers without * were called inactive; i = inactive; . = not tested or not shown.

SMILES | KCNQ1 pot | KCNK9 inh | KCNQ1 block | KCNK3 block | hERG rescue | Kir21 inh
CCOC(=O)c1cc(C#N)c(Oc2cccc(C(F)(F)F)c2)nc1-c1ccccc1 | i | i | 6* | i | -13.1 | 1
O=C(NC1CCCc2ccccc21)C(Cc1ccccc1)NS(=O)(=O)c1cccs1 (stereo not drawn) | i | i | i | i | -8.8 | -0.27
CC12CCC(=O)N1C(C(=O)N1CCN(S(=O)(=O)c3ccc(Br)cc3Cl)CC1)CS2 (stereo not drawn) | i | i | i | i | -11.7 | 0.64
Cc1ccc(C2Cc3cc(O)c(O)cc3CN2)cc1 (stereo not drawn) | i | i | i | i | -4.5 | -7.5*
COc1ccc(C(=O)NN/C(C)=C/C(=O)c2ccccc2)cc1 | i | i | i | i | 9.1* | -2.13
O=C(NC(=S)N1CCN(c2ccc(F)cc2)CC1)c1cccs1 | 13* | i | i | i | 15.5* | 0.55
COc1ccc(C(=O)NC(=S)NCCc2ccccc2)cc1 | i | i | i | i | -11.0 | -0.18
N#CCCn1cc(C(N)=O)c(-c2ccc3ccccc3c2)n1 | i | i | i | i | -6.8 | 1.15
O=c1nc2ccccc2c2n1CC(CN1CCN(c3ccccc3F)CC1)N2 (stereo not drawn) | i | i | i | i | -4.4 | -0.02
CC(C)CNC(=O)/C=C/c1cccs1 | i | i | i | i | -6.8 | 1.16
COC(=O)c1[nH]c2ccc(C)cc2c1NS(=O)(=O)c1ccc(F)c(C)c1 | i | i | i | i | -18.3 | -0.21
O=C(NC(=S)Nc1ccc(N2CCOCC2)c(Cl)c1)c1sc2ccccc2c1Cl | 21* | i | i | i | 21.1* | -0.61
CC(C)C(C)(C#N)NC(=O)CSc1nc2scc(-c3ccco3)c2c(=O)n1-c1ccccc1 (stereo not drawn) | i | i | i | i | -7.0 | 0.51
Oc1c(N=NC(=S)Nc2ccccc2F)c2ccccc2n1Cc1ccc(Cl)cc1 | 8* | i | i | i | 25.0* | 0.25
Cc1cc(C(=O)NCC(c2cccs2)N2CCOCC2)ccc1[N+](=O)[O-] (stereo not drawn) | i | i | i | i | -15.0 | -1.33
O=C(OCC(=O)N1CCN(c2ccccc2)CC1)c1cnc(Cl)c(Cl)c1 | i | i | i | . | 9.4* | -0.49
CCOc1ccc2nc(N3C(=O)/C(=C/c4ccc(Cl)cc4)NC3=S)sc2c1 | 26* | i | i | i | -2.5 | 2.47
O=C(CNc1cc(S(=O)(=O)N2CCOCC2)ccc1N1CCCC1)NCc1ccco1 | i | i | i | i | -4.6 | -0.68
Cc1ccc(C(=O)NCC(c2ccco2)N2CCc3ccccc3C2)cc1 (stereo not drawn) | i | i | i | i | -12.9 | 0.01
O=C(CN1CCN(Cc2ccccc2)CC1)NNC(=O)c1ccccc1 | . | . | . | i | . | .
Cc1ccc(-c2cc(C(=O)N/N=C/c3c(C)nn(-c4ccccc4)c3C)[nH]n2)cc1 | i | i | 13* | i | -7.2 | 0.82
CCCC(=O)Nc1cccc(NC(=O)c2ccc(C)c([N+](=O)[O-])c2)c1 | i | i | i | i | -13.8 | -4.82*
C[C@H](NC(=O)c1nc[nH]c1C(=O)N1CCc2ccccc2C1)c1ccccc1 | . | . | . | i | . | .
CCOC(=O)C1=C(c2ccccc2)OC(N)=C(C#N)C1c1ccc(Cl)s1 (stereo not drawn) | i | -6.62* | i | i | -6.2 | 1.51
CC(Nc1ncnc2ccccc12)c1ccccc1 (stereo not drawn) | i | i | 6* | i | -18.2 | 0.63
SMILES | KCNQ1 pot | KCNK9 inh | KCNQ1 block | KCNK3 block | hERG rescue | Kir21 inh
CN(C)c1ccc(N=Cc2nc(-c3ccccc3)oc2OC(=O)c2cccc(Br)c2)cc1 | i | -6.59* | i | i | -7.2 | -1.57
Cc1ccc(Cn2c(=N)n(CC(O)c3ccco3)c3ccccc32)cc1 (stereo not drawn) | i | i | i | i | -7.4 | -5.02*
C=CCn1c(=NC(=O)C2COc3ccccc3O2)sc2cccc(OC)c21 (stereo not drawn) | i | -7.37* | i | i | -12.6 | 1.62
O=C(OCC(=O)c1ccc(Cl)cc1Cl)c1cnccn1 | i | i | i | i | -7.4 | 0.34
C=CCn1c2ccccc2c2nnc(SCN3C(=O)c4ccccc4C3=O)nc21 | i | i | 6* | i | -8.5 | 0.01
Cc1ccc(Cl)cc1NC(=S)N/N=C/c1cccc2ccccc12 | 11* | i | i | i | 8.5* | -0.58
CCCC[C@@H]1C[C@H]1[C@@H](NC(=O)c1cccs1)c1ccc(C(F)(F)F)cc1 | i | -7.32* | i | . | -14.8 | 0.58
COc1ccc(S(=O)(=O)NCC(c2cccs2)N2CCc3ccccc3C2)cc1 (stereo not drawn) | i | i | i | i | -11.5 | -1.4
COc1cc2ccc3c(CCN(C)C)cc(OC)c(OC)c3c2cc1OC | i | i | i | i | -7.8 | -0.46
O=S(=O)(NCc1csc(-c2cccnc2)n1)c1ccc(Br)cc1 | i | i | i | i | -10.3 | -7.73*
COc1ccc(N2CCN(S(=O)(=O)c3ccc(OC)c(C(=O)N4CCCCC4)c3)CC2)cc1 | i | i | i | i | -14.0 | 0
O=S(=O)(c1cccc(Cl)c1Cl)N1CCCCC1 | i | i | i | i | -18.0 | -0.79
O=c1c(O)c(-c2cccs2)oc2ccccc12 | 55* | i | i | i | 33.5* | -3.95
CCCOC1CCCN(C(=O)CCc2nnc(-c3ccc4c(c3)OCO4)o2)C1 (stereo not drawn) | i | i | i | i | -8.9 | 0
CCOC(=O)C1=C(C)N=c2s/c(=C/c3cccc([N+](=O)[O-])c3O)c(=O)n2C1c1cc(OC)c(OC)c(OC)c1 (stereo not drawn) | i | i | 8* | i | -15.9 | -0.33
O=C1NC2(CCCCO2)CO1 (stereo not drawn) | i | i | i | i | -5.4 | 0.53
CC(Sc1nnc(CN2CCCC2)n1Cc1ccccc1)C(=O)Nc1ccc(F)c(F)c1F (stereo not drawn) | . | . | . | i | . | .
Cc1cnc(CN2CCc3c([nH]c4ccccc34)C2C2CCCCC2)[nH]1 (stereo not drawn) | i | i | i | i | -9.9 | -4
Cc1ccc(NC(=O)COc2ncnc3c(Cl)cc(Cl)cc23)cc1[N+](=O)[O-] | i | i | i | i | -7.8 | 1.64
Fc1ccc(-n2cc(-c3ccccc3)c3c(=S)nc[nH]c32)cc1 | 10* | i | i | i | 1.1 | 0.62
Cc1cccc(S(=O)(=O)N2CCCc3ccccc32)c1 | i | i | i | i | -7.4 | -6.38*
Cc1noc(C)c1CSc1nnc2scc(-c3ccc(Cl)cc3)n12 | i | i | i | i | -12.0 | -4.38*
O=C(c1cc(NC(=O)C23CC4CC(CC(C4)C2)C3)cc(NC(=O)C23CC4CC(CC(C4)C2)C3)c1)N1CCCCC1 | i | i | 10* | . | -6.8 | -0.38
CCC1=C(OC(=O)N(CC)CC)N2C(=O)OC(=NCC3CC3)[C@]2(Cc2ccccc2)[C@H]2C1=CC[C@H]1C(=O)N(CC(=O)OC)C(=O)[C@H]12 | i | -6.77* | i | . | -8.0 | -0.01
COc1ccc(Cn2ccnc2SCC(=O)Nc2nnc(C)s2)cc1 | i | i | i | i | -8.2 | 0.41
O=C(CCN1C(=O)/C(=C\c2ccccc2Cl)SC1=S)Nc1cccnc1 | i | i | i | i | -26.9 | 2.74
